Activity calls are given as the source filed them. The rule behind the calls is not given here.
How the values were obtained:
[1] = test system: Rattus norvegicus; assay: Antiinflammatory activity against carrageenan-induced acute paw edema in po dosed albino rat assessed as reduction of edema; format: functional
Method in brief: (§1)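 Groups of five rats (125–160 g) dosed with test compound; 30 min later 0.2 mL of 1% carrageenan in 0.9% NaCl injected subcutaneously into the plantar aponeurosis of the hind paw. Paw volume read by water plethysmometer at baseline and at 3 h. Mean increase compared with carrageenan-only control group (five rats); % inhibition = (1 − Gt/Gc) × 100.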

[2] = test system: Rattus norvegicus; assay: Antiinflammatory activity against carrageenan-induced acute paw edema in albino rat assessed as reduction of edema at 40 mg/kg, po after 3 hrs relative to control; format: functional; method in brief: as §1
[3] = species: Oryctolagus cuniculus; assay: Inhibition of rabbit distal colon cyclooxygenase at 10 uM
Method in brief: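 Microsomal fraction from rabbit distal colon mucosa, homogenized and washed in 0.1 M Tris pH 8.0, used fresh. Preincubated with test agent 10 min at 37 °C in Tris-HCl pH 8.0 with 2 mM reduced glutathione, 5 mM L-tryptophan and 1 µM hematin. Then 20 µM arachidonic acid with trace [1-14C]arachidonate added, 5 min at 37 °C. Stopped with cold ether/methanol/0.2 M citric acid. PGE2 separated by RP-HPLC and counted by scintillation; inhibition vs paired controls.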

[4] = test system: Rattus norvegicus; assay: Toxicity in albino rat assessed as ulcerogenic activity at 400 mg/kg, po after 5 hrs; format: organism-based; design: dose 400 mg/kg, route oral; conditions: in vivo
Method in brief: (§2)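 Groups of 10 rats (200–230 g) fasted 24 h, then given an oral dose of test compound; controls undosed. Killed 5 h after dosing. Stomach and small intestine examined under microscope for hyperaemia, epithelial shedding, petechiae, frank haemorrhage, and erosion or discrete ulceration with or without perforation; scored as % of animals affected.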

[5] = test system: Rattus norvegicus; assay: Toxicity in albino rat with hyperemia assessed as ulcerogenic activity at 400 mg/kg, po after 5 hrs; format: organism-based; design: dose 400 mg/kg, route oral; conditions: in vivo; method in brief: as §2
[6] = test system: Rattus norvegicus; assay: Toxicity in albino rat assessed as ulcerogenic activity at 100 mg/kg, po after 5 hrs; format: organism-based; design: dose 100 mg/kg, route oral; conditions: in vivo; method in brief: as §2
[7] = test system: Rattus norvegicus; assay: Toxicity in albino rat with hyperemia assessed as ulcerogenic activity at 200 mg/kg, po after 5 hrs; format: organism-based; design: dose 200 mg/kg, route oral; conditions: in vivo; method in brief: as §2
[8] = test system: Rattus norvegicus; assay: Antiinflammatory activity against carrageenan-induced acute paw edema in albino rat assessed as reduction of edema at 20 mg/kg, po after 3 hrs relative to control; format: functional; method in brief: as §1
[9] = test system: Rattus norvegicus; assay: Toxicity in albino rat with hyperemia assessed as ulcerogenic activity at 100 mg/kg, po after 5 hrs; format: organism-based; design: dose 100 mg/kg, route oral; conditions: in vivo; method in brief: as §2
[10] = Toxicity in po dosed albino mouse; format: organism-based; conditions: in vivo, read-out: ALD50
Method in brief: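 Albino mice (25–30 g), in groups of 10, were given test compound at several dose levels. Percent mortality in each group was recorded 24 h after dosing. The approximate 50% lethal dose (ALD50) was calculated by Smith's method.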

[11] = test system: Rattus norvegicus; assay: Antiinflammatory activity against carrageenan-induced acute paw edema in albino rat assessed as reduction of edema at 80 mg/kg, po after 3 hrs relative to control; format: functional; method in brief: as §1
[12] = test system: Rattus norvegicus; assay: Toxicity in albino rat assessed as ulcerogenic activity at 200 mg/kg, po after 5 hrs; format: organism-based; design: dose 200 mg/kg, route oral; conditions: in vivo; method in brief: as §2
[13] = biological target: Phospholipase A2 (Rattus norvegicus) (UniProt P04055); assay: Inhibition of rat PLA2 using [14C]oleate labeled autoclaved Escherichia coli at 10 ug
Method in brief: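 Enzyme amount set for 10–15% hydrolysis over 60 min at 37 °C. Stopped with 2.0 N HCl plus fatty-acid-free BSA, centrifuged at 20,000g for 5 min. Released [14C]oleic acid in the supernatant counted by liquid scintillation.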

Chain of Phospholipase A2 (Rattus norvegicus) (P04055 whole entry): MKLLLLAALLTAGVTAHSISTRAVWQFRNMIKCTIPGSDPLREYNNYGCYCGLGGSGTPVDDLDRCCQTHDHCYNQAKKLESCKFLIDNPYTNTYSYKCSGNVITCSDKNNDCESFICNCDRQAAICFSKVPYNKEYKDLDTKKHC

SMILES | ED50 [1] [mg/kg] | inhibition in vivo at 40 mg/kg [2] [%] | inhibition [3] [%] | Activity [4] [%] | Activity [5] [%] | Activity [6] [%] | Activity [7] [%] | inhibition in vivo at 20 mg/kg [8] [%] | Activity [9] [%] | LD50 [10] [mg/kg] | inhibition in vivo at 80 mg/kg [11] [%] | Activity [12] [%] | inhibition [13] [%] | Activity [3]
COc1cc(OC)nc(Oc2ccc(F)cc2C(=O)c2ccc(C)cc2)n1 | 62.5 | 29.1 | 40 | 40 | 100 | 10 | 90 | 19.4 | 70 | > 1000 | 58.2 | 20 | 20 | –
COc1cc(OC)nc(Oc2ccc(C)cc2C(=O)c2ccc(C)cc2)n1 | 60.2 | 45.8 | 87 | 40 | 100 | 20 | 70 | 20.2 | 50 | > 1000 | 55.3 | 30 | 10 | –
COc1cc(OC)nc(Oc2ccc(F)cc2C(=O)c2ccc(Cl)cc2)n1 | 51.2 | 48.6 | – | 12 | 90 | 10 | 60 | 29.9 | 30 | > 1000 | 88.6 | 20 | 60 | inactive
COc1cc(OC)nc(Oc2ccc(C)cc2C(=O)c2ccc(Cl)cc2)n1 | 77.5 | 21.5 | – | 80 | 60 | 40 | 40 | 11.5 | 20 | > 1000 | 45.5 | 50 | 80 | inactive
CCCCC1C(=O)N(c2ccccc2)N(c2ccccc2)C1=O [PHENYLBUTAZONE] | – | 34.1 | 89 | 90 | 90 | 30 | 60 | 29.6 | 30 | – | 51.9 | 60 | 85 | –
COc1cc(OC)nc(Oc2ccc(Cl)cc2C(=O)c2ccc(Cl)cc2)n1 | 78.3 | 29.5 | 20 | 40 | 100 | 10 | 60 | 13.4 | 40 | > 1000 | 58.7 | 20 | 40 | –
CC(=O)Oc1ccccc1C(=O)O [ASPIRIN] | – | 38.8 | 99 | 90 | 90 | 80 | 60 | 29.9 | 30 | – | 61.4 | 90 | 90 | –
COc1cc(OC)nc(Oc2ccc(Br)cc2C(=O)c2ccc(Cl)cc2)n1 | 77.2 | 33.2 | 70 | 15 | 90 | 5 | 70 | 13.7 | 50 | > 1000 | 57.7 | 10 | 30 | –

Reference: ChEMBL document CHEMBL1155856, “Synthesis and anti-inflammatory activity of 2-(2-aroylaroxy)-4,6-dimethoxy pyrimidines” (Bioorg Med Chem Lett, 2008)
